This is an account of results in ChEMBL document CHEMBL3286178, “Cell membrane mediated (-)-epicatechin effects on upstream endothelial cell signaling: evidence for a surface receptor” (Bioorg Med Chem Lett, 2014).

The structures appear in SMILES notation. Active and inactive are the calls of the source. No cut-off for these calls is given here.

The species entered for assay [1] is Homo sapiens. Nature of the assay: Induction of PI3K phosphorylation in calcium free HCAEC at 100 nM after 10 mins incubation by Western blot analysis. The gist of the method: (§1)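 Ca2+-free human coronary artery endothelial cells treated 10 min with 100 nM free or dextran-conjugated compound (conjugate dose expressed as equivalent bound compound); phospho-PI3K, phospho-PDK1, phospho-AKT, phospho-eNOS (Ser1177, Ser615) and PIP3 assessed, with or without PI3K inhibitor wortmannin; Western blots representative of three independent experiments.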

The species named for assay [2] is Homo sapiens. Nature of the assay: Induction of PIP3 level in calcium free HCAEC at 100 nM after 10 mins incubation by Western blot analysis. The assay is classed as functional. The gist of the method:
as §1

The species named for assay [3] is Homo sapiens. Nature of the assay: Induction of PI3K phosphorylation in calcium free HCAEC at 100 nM after 10 mins incubation by Western blot analysis in presence of wortmannin. The gist of the method:
as §1

The species named for assay [4] is Homo sapiens. Nature of the assay: Induction of PIP3 level in calcium free HCAEC at 100 nM after 10 mins incubation by Western blot analysis in presence of wortmannin. The assay is classed as functional. The gist of the method: as §1
Assay [5] is filed under the species Homo sapiens. Nature of the assay: Induction of PI3K in calcium free HCAEC assessed as PDK1 phosphorylation at 100 nM after 10 mins incubation by Western blot analysis. The essentials: as §1
The species named for assay [6] is Homo sapiens. Nature of the assay: Induction of PI3K in calcium free HCAEC assessed as PDK1 phosphorylation at 100 nM after 10 mins incubation by Western blot analysis in presence of wortmannin. The gist of the method:
as §1

Assay [7] is filed under the species Homo sapiens. Nature of the assay: Induction of PI3K in calcium free HCAEC assessed as Akt phosphorylation at 100 nM after 10 mins incubation by Western blot analysis. The essentials: as §1
The species named for assay [8] is Homo sapiens. Nature of the assay: Induction of PI3K in calcium free HCAEC assessed as Akt phosphorylation at 100 nM after 10 mins incubation by Western blot analysis in presence of wortmannin. The gist of the method:
as §1

The target in assay [9] is T1, Nitric oxide synthase 3 (Homo sapiens) (UniProt P29474).
T1 sequence (whole entry): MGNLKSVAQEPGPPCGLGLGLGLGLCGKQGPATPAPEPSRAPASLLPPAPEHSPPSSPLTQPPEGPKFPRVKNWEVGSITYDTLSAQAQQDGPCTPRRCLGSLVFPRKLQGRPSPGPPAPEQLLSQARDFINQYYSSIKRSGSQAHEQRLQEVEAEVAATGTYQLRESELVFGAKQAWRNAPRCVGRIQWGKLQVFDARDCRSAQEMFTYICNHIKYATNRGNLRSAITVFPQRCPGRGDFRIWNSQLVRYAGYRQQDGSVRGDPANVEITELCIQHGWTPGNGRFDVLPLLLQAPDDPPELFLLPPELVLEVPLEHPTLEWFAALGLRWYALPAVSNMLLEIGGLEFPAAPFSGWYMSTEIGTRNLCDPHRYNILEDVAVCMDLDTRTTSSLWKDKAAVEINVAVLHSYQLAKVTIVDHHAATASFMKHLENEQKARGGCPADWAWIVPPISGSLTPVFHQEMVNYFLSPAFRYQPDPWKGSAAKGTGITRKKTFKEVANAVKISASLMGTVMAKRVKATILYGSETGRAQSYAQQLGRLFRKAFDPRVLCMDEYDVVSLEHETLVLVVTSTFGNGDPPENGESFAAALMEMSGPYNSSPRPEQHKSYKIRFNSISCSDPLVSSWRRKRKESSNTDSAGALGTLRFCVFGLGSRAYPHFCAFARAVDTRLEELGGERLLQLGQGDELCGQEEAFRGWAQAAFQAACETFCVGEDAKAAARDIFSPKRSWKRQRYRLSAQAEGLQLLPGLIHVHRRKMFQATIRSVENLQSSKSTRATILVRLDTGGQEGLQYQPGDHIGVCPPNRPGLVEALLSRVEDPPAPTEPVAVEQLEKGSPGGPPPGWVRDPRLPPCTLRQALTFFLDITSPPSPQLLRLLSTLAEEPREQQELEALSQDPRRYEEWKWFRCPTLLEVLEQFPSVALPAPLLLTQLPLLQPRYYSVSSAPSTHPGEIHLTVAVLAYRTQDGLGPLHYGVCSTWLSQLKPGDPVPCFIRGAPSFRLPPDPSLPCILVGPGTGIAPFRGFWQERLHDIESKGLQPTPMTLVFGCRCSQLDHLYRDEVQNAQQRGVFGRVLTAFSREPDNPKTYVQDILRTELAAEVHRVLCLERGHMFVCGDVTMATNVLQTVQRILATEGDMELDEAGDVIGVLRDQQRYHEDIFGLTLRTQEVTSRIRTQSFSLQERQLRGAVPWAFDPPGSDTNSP
Nature of the assay: Induction of eNOS activation in calcium free HCAEC assessed as phosphorylation at serine 1177 at 100 nM after 10 mins incubation. The gist of the method:
as §1

Assay [10] concerns the target T1, Nitric oxide synthase 3 (Homo sapiens). Nature of the assay: Induction of eNOS activation in calcium free HCAEC assessed as phosphorylation at serine 615 at 100 nM after 10 mins incubation. The essentials:
as §1

The target is the same in assay [11]. Nature of the assay: Induction of eNOS activation in calcium free HCAEC assessed as phosphorylation at serine 1177 at 100 nM after 10 mins incubation in presence of wortmannin. The gist of the method:
as §1

For assay [12] the target is unchanged. Nature of the assay: Induction of eNOS activation in calcium free HCAEC assessed as phosphorylation at serine 615 at 100 nM after 10 mins incubation in presence of wortmannin. The essentials: as §1
The species entered for assay [13] is Homo sapiens. Nature of the assay: Effect on eNOS phosphorylation at Thr 495 in calcium free HCAEC at 100 nM after 10 mins incubation. The assay is classed as functional.
Assay [14] deals with brain. Nature of the assay: Binding affinity to rat brain cell membrane at 10 uM.
A short description of assay [15]: Binding affinity to rat brain cell membrane. The assay is classed as cell membranes.

Take `Oc1cc(O)c2c(c1)O[C@H](c1ccc(O)c(O)c1)[C@H](O)C2`: the outcome in assay [1], in assay [2], in [5], in [7], in [9] and in [10] was Active. The result in [3], in assay [4], in assay [6], in [8], in assay [11] and in [12] was inactive. The result in assay [13] and in assay [14] was inactive.

As to `O=C(O[C@@H]1Cc2c(O)cc(O)cc2O[C@@H]1c1cc(O)c(O)c(O)c1)c1cc(O)c(O)c(O)c1` [EPIGALOCATECHIN GALLATE], in assay [15], the Ki was determined as 0.025 µM.

For the molecule `Oc1ccc(/C=C/c2cc(O)cc(O)c2)cc1` [RESVERATROL], in assay [15], the Ki was found to be 0.102 µM.

`O=C(O[C@@H]1Cc2c(O)cc(O)cc2O[C@@H]1c1ccc(O)c(O)c1)c1cc(O)c(O)c(O)c1` [EPICATECHIN GALLATE] displayed an inhibitory constant (Ki) in assay [15] of 0.025 µM.
